First the molecules themselves.
B1: tRNA (parent)
chain: GUUCCGUUGGCGUAAUGGUAACGCGUCUCCCUCCUAAGGAGAAGACUGCGGGUUCGAGUCCCGUACGGAACG

Consider 47 variants from the RNAGym collection of RNA variant scans (doi:10.1126/science.aae0568).

This sample holds only a part of the variants without activity. Some results are limits rather than exact numbers.

The variants in the data set derive from B1. Description: yeast fitness relative to wild type (ratio to wild type); higher = fitter; tRNA-Arg(CCU), competitive growth, 37 C, YPD. In a few lines: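 A pool of Saccharomyces cerevisiae strains, each with a tRNA-Arg(CCU) gene variant at the native genomic locus, was competed in YPD at 37°C for 24 hours across six parallel replicates. The variants had been chemically synthesised at a 3% per-site mutation rate over 69 sites, and gene amplicons before and after competition were read by 100-nucleotide paired-end sequencing. Darwinian fitness relative to wild type rested on changes in genotype frequencies. Genotypes required ≥ 100 starting reads, and estimates < 0.5 were set to 0.5.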
Consider A65G C66G G68A, for which the yeast fitness is 0.575.
With A65C C66U the figure was 0.89; with A65C C66G, 0.588.
For the variant A65C C66A, the yeast fitness turned out to be 0.808.
With G68A A69C the figure was 0.766.
In the case of G67U A69G, the yeast fitness amounted to 1.05.
With G68C A70G the figure was 0.897; with G68C A70U, 0.899; with A65U C66G G68C, no more than 0.5.
With C66U A69G the figure was 0.801; with G67A A70G, 0.917.
With G67A A70U the figure was 0.938.
In the case of A65C G68A, the yeast fitness came to 0.767.
C66U G68C: the yeast fitness was found to be 0.779.
Consider A65U A70U, for which the yeast fitness turned out to be 1.11.
In the case of A65U, the yeast fitness was determined as 0.993.
With A65G the figure was 0.999; with C66A, 0.766.
With C66G the figure was 0.902; with C66U, 0.968; with C66U G67A, 0.841.
Take C66A A69C: the yeast fitness turned out to be 0.665.
With G67A A69U the figure was 0.733; with G67A A69C, 0.877; with A65U C66A, 0.751.
With G68A A70G the figure was 0.885.
On to A65C G67C, for which the yeast fitness was 0.782.
With G67C A69C the figure was 0.651; with G67C A69G, 0.977.
With A65C A69C A70G the figure was 0.554.
A69G A70G: the yeast fitness amounted to 1.02.
With A69G A70C the figure was 0.896; with A65G A69U, 0.993.
With A65U G68A the figure was 0.729; with C66U A70C, 0.895.
With A65G G68A the figure was 0.924.
A65G G68U: the yeast fitness came out at 0.809.
With A65G A70U the figure was 0.943; with A65G A70G, 0.865; with A69G, 0.982.
For the variant A69U, the yeast fitness was 1.04.
For A69C, the yeast fitness was found to be 1.03.
In the case of G67U A70G, the yeast fitness worked out at 0.822.
Take A69U A70U: the yeast fitness amounted to 1.03.
For the variant A69U A70G, the yeast fitness came out at 0.871.
As to C66A A70G, the yeast fitness stood at 0.764.
With G67C G68A the figure was 0.874.
